Measured values published in ChEMBL document CHEMBL1146062, “Synthesis of 3-benzyl-2-substituted quinoxalines as novel monoamine oxidase A inhibitors” (Bioorg Med Chem Lett, 2006).

Legend:
[1] = target: T1, Amine oxidase [flavin-containing] A (Rattus norvegicus, UniProt P21396); experiment: Inhibition of rat liver mitochondria MAOA at 100 uM
T1 sequence (P21396 whole entry): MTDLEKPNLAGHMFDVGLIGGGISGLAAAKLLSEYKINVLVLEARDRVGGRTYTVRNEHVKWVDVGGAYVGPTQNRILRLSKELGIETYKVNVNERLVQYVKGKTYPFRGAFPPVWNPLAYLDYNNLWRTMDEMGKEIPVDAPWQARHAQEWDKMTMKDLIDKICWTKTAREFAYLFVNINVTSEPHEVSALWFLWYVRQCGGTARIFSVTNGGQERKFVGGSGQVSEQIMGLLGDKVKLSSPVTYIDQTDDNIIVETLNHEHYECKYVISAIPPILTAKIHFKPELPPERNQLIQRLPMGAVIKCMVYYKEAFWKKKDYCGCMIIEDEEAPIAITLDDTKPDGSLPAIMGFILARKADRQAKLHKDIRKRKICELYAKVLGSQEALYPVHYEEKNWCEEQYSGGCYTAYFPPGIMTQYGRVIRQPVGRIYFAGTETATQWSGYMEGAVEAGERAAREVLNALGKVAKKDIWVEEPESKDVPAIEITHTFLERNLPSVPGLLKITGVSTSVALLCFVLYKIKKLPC
Method in brief: (§1)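 MAO-A activity was measured in rat liver mitochondria with serotonin (5HT) as substrate. Test compounds were used at a final concentration of 1 × 10^-4 M, and inhibition was determined.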

[2] = target: T1, Amine oxidase [flavin-containing] A; experiment: Inhibition of rat liver mitochondria MAOA; method in brief: as §1
[3] = target: T2, Amine oxidase [flavin-containing] B (Rattus norvegicus, UniProt P19643); experiment: Inhibition of rat liver mitochondria MAOB
T2 sequence (P19643 whole entry): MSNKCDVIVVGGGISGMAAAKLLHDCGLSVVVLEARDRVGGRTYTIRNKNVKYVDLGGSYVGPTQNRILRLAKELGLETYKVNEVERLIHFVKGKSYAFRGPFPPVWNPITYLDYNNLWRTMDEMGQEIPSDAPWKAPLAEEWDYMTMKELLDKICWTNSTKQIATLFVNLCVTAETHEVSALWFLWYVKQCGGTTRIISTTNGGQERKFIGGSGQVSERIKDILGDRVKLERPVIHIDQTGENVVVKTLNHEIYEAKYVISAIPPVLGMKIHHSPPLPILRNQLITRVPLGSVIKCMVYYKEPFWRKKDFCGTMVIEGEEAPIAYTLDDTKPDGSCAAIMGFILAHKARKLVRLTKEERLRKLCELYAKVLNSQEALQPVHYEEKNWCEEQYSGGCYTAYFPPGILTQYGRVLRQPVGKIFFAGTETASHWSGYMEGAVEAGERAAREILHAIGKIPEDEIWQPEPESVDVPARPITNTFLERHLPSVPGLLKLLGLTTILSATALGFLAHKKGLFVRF

[4] = test system: Mus musculus; experiment: Toxicity in mouse upto 250 mg/kg, po; type: organism-based; design: dose 250 mg/kg, route oral; conditions: in vivo
Method in brief: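 Acute oral toxicity was assessed in male mice. Tolerability and mortality were recorded at doses up to […].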

[5] = test system: Mus musculus; experiment: Toxicity in mouse upto 125 mg/kg administered by parenteral route; type: organism-based; design: dose 125 mg/kg; conditions: in vivo

| SMILES | inhibition at 100 µM [1] | IC50 [2] | IC50 [3] | Activity [4] | Activity [5] |
| --- | --- | --- | --- | --- | --- |
| OCCNc1nc2ccccc2nc1Cc1ccccc1 | 46% | 0.0037 µM | 86 µM | Non-toxic | Non-toxic |
| CNCCNc1nc2ccccc2nc1Cc1ccccc1 | 40.9% | 0.092 µM | 790 µM | Non-toxic | Non-toxic |
| c1ccc(Cc2nc3ccccc3nc2NCCN2CCOCC2)cc1 | 46.1% | 0.0013 µM | 840 µM | Non-toxic | Non-toxic |
| Clc1ccc(Cc2nc3ccccc3nc2NCCN2CCOCC2)cc1 | 50.5% | 0.0017 µM | 360 µM | Non-toxic | Non-toxic |
| NNc1nc2ccccc2nc1Cc1ccccc1 | 54.1% | 0.0088 µM | 840 µM | Non-toxic | Non-toxic |

The remaining molecules from weak to strong by IC50 [2], led by results:

| inhibition at 100 µM [1] | IC50 [2] | IC50 [3] | SMILES | Activity [4] | Activity [5] |
| --- | --- | --- | --- | --- | --- |
| 40% | 0.073 µM | 960 µM | Clc1cc2nc(Cc3ccccc3)c(NCCN3CCOCC3)nc2cc1Cl | Non-toxic | Non-toxic |
| 42% | 0.0076 µM | 74 µM | NNc1nc2cc(Cl)c(Cl)cc2nc1Cc1ccccc1 | Non-toxic | Non-toxic |
| 49.5% | 0.0021 µM | 570 µM | NNc1nc2ccccc2nc1Cc1ccc(Cl)cc1 | Non-toxic | Non-toxic |
